Measurements as given in the RNAGym collection of RNA variant scans (doi:10.1002/anie.201605470).

B1: Osa-1-4 twister ribozyme (parent)
chain: CCGCCUAACACUGCCAAUGCCGGUCCCAAGCCCGGAUAAAAGUGGAGGGGGCGG

Variants of: B1
Test: self-cleavage, relative activity (ratio to wild type); higher = more cleavage; co-transcriptional
In short: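 A DNA template encoding a 54-nucleotide twister ribozyme from Oryza sativa was made so that each of the 48 positions downstream of the cleavage site carried 97 % wild-type base and 1 % of each other base. Transcription in vitro ran for 2 h at 37 °C, during which the ribozyme could cleave itself. Reverse transcription used a template-switching oligonucleotide, and the products were PCR-amplified and deep-sequenced. Each read was scored as cleaved or uncleaved by whether upstream sequence was present, and relative activity is the fraction cleaved normalised to wild type.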
In the case of G19U U24A, the self-cleavage is reported as 0.05. With G19U U24C the self-cleavage was 0.07. In the case of G19U U24G, the self-cleavage is reported as 0.07. Variant U18G has a self-cleavage of 0.84. Work on U18C yielded a self-cleavage of 0.96. For U18A, the self-cleavage was 0.95. U18C U37G showed a self-cleavage of 0.95. For U18C U37A, the self-cleavage was 0.69. For U18C U37C, the self-cleavage was 0.97. In the case of A17U G44U, the self-cleavage is reported as 0.94. For A17U G44C, the self-cleavage was 0.98. A17U G44A showed a self-cleavage of 1. Variant G19C G42A has a self-cleavage of 0.05. G19C G42C showed a self-cleavage of 0.04. Variant G19C G42U has a self-cleavage of 0.02. G19C G34A showed a self-cleavage of 0.1. Work on G19C G34C yielded a self-cleavage of 0.05. Work on G19C G34U yielded a self-cleavage of 0.07. In the case of G19C G48C, the self-cleavage is reported as 0.02. In the case of G19C G48U, the self-cleavage is reported as 0.03. In the case of G19C G48A, the self-cleavage is reported as 0.02. In the case of G19C U12G, the self-cleavage is reported as 0.06. Work on G19C U12A yielded a self-cleavage of 0.04. With G19C U12C the self-cleavage was 0.04. A17U G42U showed a self-cleavage of 0.56. Work on A17U G42A yielded a self-cleavage of 0.17. With A17U G42C the self-cleavage was 0.29. G19A G51C gave a self-cleavage of 0.08. Work on G19A G51U yielded a self-cleavage of 0.17. G19A G51A showed a self-cleavage of 0.33. Variant A17U G34A has a self-cleavage of 0.82. Variant A17U G34C has a self-cleavage of 0.5. In the case of A17U G34U, the self-cleavage is reported as 0.78. Work on U18C U24A yielded a self-cleavage of 0.21. With U18C U24C the self-cleavage was 0.24. U18C U24G showed a self-cleavage of 0.02. With G19A G50A the self-cleavage was 0.92. Work on G19A G50U yielded a self-cleavage of 0.56. Variant G19A G50C has a self-cleavage of 0.27. With A17U G45C the self-cleavage was 0.06. Work on A17U G45U yielded a self-cleavage of 0.18. Work on A17U G45A yielded a self-cleavage of 0.54. For A17U U12C, the self-cleavage was 0.58. With A17U U12A the self-cleavage was 0.94. Work on A17U U12G yielded a self-cleavage of 0.44. For C20A C21G, the self-cleavage was 0.12. In the case of C20A C21A, the self-cleavage is reported as 0.78. With C20A C21U the self-cleavage was 0.86. For G19C G30C, the self-cleavage was 0.03. Work on G19C G30A yielded a self-cleavage of 0.02. G19C G30U gave a self-cleavage of 0.02. A17U G50C gave a self-cleavage of 1.02. A17U G50U showed a self-cleavage of 1.02. Variant A17U G50A has a self-cleavage of 0.69. In the case of G19C G22A, the self-cleavage is reported as 0.06. Variant G19C G22C has a self-cleavage of 0.03. Variant G19C G22U has a self-cleavage of 0.03. A17U G51U gave a self-cleavage of 0.38. Variant A17U G51A has a self-cleavage of 0.67. With A17U G51C the self-cleavage was 0.19. Variant U18A U24G has a self-cleavage of 0.02. Variant U18A U24A has a self-cleavage of 0.25. For U18A U24C, the self-cleavage was 0.37. For G19A G23A, the self-cleavage was 0.12. In the case of G19A G23U, the self-cleavage is reported as 0.05. For G19A G23C, the self-cleavage was 0.06. Variant G19C G47A has a self-cleavage of 0.03. In the case of G19C G47U, the self-cleavage is reported as 0.04. With G19C G47C the self-cleavage was 0.02. Variant C20A C52A has a self-cleavage of 0.8. For C20A C52G, the self-cleavage was 0.79. C20A C52U showed a self-cleavage of 0.82. With A17U G54C the self-cleavage was 1. A17U G54U showed a self-cleavage of 0.99. With A17U G54A the self-cleavage was 0.99. For G19C G45C, the self-cleavage was 0.03. In the case of G19C G45A, the self-cleavage is reported as 0.03. Work on G19C G45U yielded a self-cleavage of 0.03. Work on C20A C26U yielded a self-cleavage of 0.87. Work on C20A C26A yielded a self-cleavage of 0.08. Work on C20A C26G yielded a self-cleavage of 0.08. Work on G19U U12C yielded a self-cleavage of 0.05. G19U U12A showed a self-cleavage of 0.07. Work on G19U U12G yielded a self-cleavage of 0.09. C20A G34U showed a self-cleavage of 0.64. Variant C20A G34C has a self-cleavage of 0.26. Work on C20A G34A yielded a self-cleavage of 0.84. Variant G19U G54C has a self-cleavage of 0.1. G19U G54A showed a self-cleavage of 0.16. Variant G19U G54U has a self-cleavage of 0.54. C20A G22A gave a self-cleavage of 0.39. Variant C20A G22C has a self-cleavage of 0.07. C20A G22U showed a self-cleavage of 0.53. U18C U43G showed a self-cleavage of 0.3. For U18C U43C, the self-cleavage was 0.35. U18C U43A showed a self-cleavage of 0.65. G19U U18A showed a self-cleavage of 0.11. G19U U18G showed a self-cleavage of 0.33. With G19U U18C the self-cleavage was 0.36. Work on A17U U43C yielded a self-cleavage of 0.8. With A17U U43A the self-cleavage was 0.91. Work on A17U U43G yielded a self-cleavage of 0.57. In the case of G19A U43G, the self-cleavage is reported as 0.12. For G19A U43A, the self-cleavage was 0.23. For G19A U43C, the self-cleavage was 0.12. Variant A17U G35C has a self-cleavage of 0.86. A17U G35A gave a self-cleavage of 0.9. With A17U G35U the self-cleavage was 0.92. With G19C U24C the self-cleavage was 0.04. For G19C U24A, the self-cleavage was 0.04. For G19C U24G, the self-cleavage was 0.04. With A17U G48U the self-cleavage was 0.08. For A17U G48A, the self-cleavage was 0.16. Work on A17U G48C yielded a self-cleavage of 0.13. A17U U24G gave a self-cleavage of 0.03. Work on A17U U24C yielded a self-cleavage of 0.44. With A17U U24A the self-cleavage was 0.3. For G19U G50U, the self-cleavage was 0.21. For G19U G50A, the self-cleavage was 0.59. Work on G19U G50C yielded a self-cleavage of 0.1. For A17U G53A, the self-cleavage was 0.95. For A17U G53U, the self-cleavage was 0.41. With A17U G53C the self-cleavage was 0.12. G19U G23U showed a self-cleavage of 0.04. For G19U G23C, the self-cleavage was 0.04. For G19U G23A, the self-cleavage was 0.07. C20A C31A showed a self-cleavage of 0.04. With C20A C31G the self-cleavage was 0.14. With C20A C31U the self-cleavage was 0.81. In the case of A17U U18A, the self-cleavage is reported as 0.89. In the case of A17U U18G, the self-cleavage is reported as 0.87. Work on A17U U18C yielded a self-cleavage of 0.9. U18G U37G showed a self-cleavage of 0.85. Work on U18G U37A yielded a self-cleavage of 0.59. For U18G U37C, the self-cleavage was 0.86. G19C G44A gave a self-cleavage of 0.07. Work on G19C G44U yielded a self-cleavage of 0.07. With G19C G44C the self-cleavage was 0.14. G19A G42A gave a self-cleavage of 0.1. For G19A G42C, the self-cleavage was 0.09. For G19A G42U, the self-cleavage was 0.06. Variant A17U C52G has a self-cleavage of 0.98. A17U C52U showed a self-cleavage of 1.01. With A17U C52A the self-cleavage was 1.02. A17U G47C showed a self-cleavage of 0.16. For A17U G47A, the self-cleavage was 0.47. Variant A17U G47U has a self-cleavage of 0.45. Work on C20A G42A yielded a self-cleavage of 0.59. C20A G42C gave a self-cleavage of 0.17. G19A U24C showed a self-cleavage of 0.08. G19A U24G gave a self-cleavage of 0.09. In the case of G19A U24A, the self-cleavage is reported as 0.08. With A17U G19C the self-cleavage was 0.43. In the case of A17U G19U, the self-cleavage is reported as 0.38. Variant A17U G19A has a self-cleavage of 0.83. Work on G19C U18C yielded a self-cleavage of 0.39. In the case of G19C U18G, the self-cleavage is reported as 0.91. Variant G19C U18A has a self-cleavage of 0.66. For A17U U37A, the self-cleavage was 0.73. In the case of A17U U37C, the self-cleavage is reported as 1.06. A17U U37G gave a self-cleavage of 1.01. With G19A G48A the self-cleavage was 0.06. G19A G48U showed a self-cleavage of 0.06. G19A G48C showed a self-cleavage of 0.06. With G19U G48C the self-cleavage was 0.03. In the case of G19U G48A, the self-cleavage is reported as 0.04. Work on G19U G48U yielded a self-cleavage of 0.04.
